Reference: ChEMBL document CHEMBL4376859, “Prodrugs for nitroreductase-based cancer therapy-3: Antitumor activity of the novel dinitroaniline prodrugs/Ssap-NtrB enzyme suicide gene system: Synthesis, in vitro and in silico evaluation in prostate cancer” (Eur J Med Chem, 2020)
Calls of active or inactive are those of the source. The calls are words filed in the database; no cut-off is given here.

Columns and labels:
PC-3 [1] = assay: Cytotoxicity against human PC3 cells […] Staphylococcus saprophyticus nitroreductase NtrB assessed as reduction in cell viability in presence of NADH as cofactor after 48 hrs by SRB assay; type: functional, cell-based; conditions: PC-3, 48 h
Outline: (§1)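 Compounds were reduced outside the cells by purified His-tag (Ni column) Ssap-NtrB. The reaction mix held 600 µM NADH and compound (150, 39, 9 µM, or 180, 18, 1.8 nM) and was applied to PC-3 cells. Controls were compound alone in 25 mM Tris/HCl pH 7.5, and enzyme alone at 31 µg/mL. After 48 h, SRB absorbance was read at 492 nm and converted to % viability.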

Putative nitroreductase [2] = target: T1, Putative nitroreductase (Staphylococcus saprophyticus subsp. saprophyticus (strain ATCC 15305 / DSM20229 / NCIMB 8711 / NCTC 7292 / S-41), UniProt Q4A0P1); assay: Substrate activity at Staphylococcus saprophyticus nitroreductase expressed in Escherichia coli BL21 (DE3) assessed as retention time by HPLC analysis; type: ADME
T1 sequence (Q4A0P1 whole entry): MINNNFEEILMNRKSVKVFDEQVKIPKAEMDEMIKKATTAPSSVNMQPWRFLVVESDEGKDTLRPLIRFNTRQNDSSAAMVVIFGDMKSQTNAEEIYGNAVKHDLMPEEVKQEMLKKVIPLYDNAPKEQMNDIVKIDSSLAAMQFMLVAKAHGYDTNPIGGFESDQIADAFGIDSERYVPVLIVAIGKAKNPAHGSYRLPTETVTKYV

Hep 3B2 [3] = assay: Cytotoxicity against human Hep3B cells assessed as cell viability at 9 to 150 uM after 48 hrs by MTT assay relative to control; type: functional
Outline: (§2)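 Hep3B hepatoma, PC-3 prostate cancer and HUVEC (healthy control) cells were exposed to nitro compounds at 150, 75, 38, 19 and 9 µM for 24 h and 48 h. Viability was read by MTT assay, and IC50 values were derived from the growth inhibition curves.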

[4] = Cytotoxicity against human HUVEC cells assessed as cell viability at 9 to 150 uM after 24 hrs by MTT assay relative to control; type: cell-based; conditions: read-out: Activity; outline: as §2
PC-3 [5] = assay: Cytotoxicity against human PC3 cells assessed as reduction in cell viability after 48 hrs by SRB assay; type: functional, cell-based; outline: as §1
PC-3 [6] = assay: Cytotoxicity against human PC3 cells […] Staphylococcus saprophyticus nitroreductase NtrB assessed as cell viability at 150 uM in presence of NADH as cofactor after 48 hrs by SRB assay relative to control; type: functional; conditions: PC-3, 48 h, read-out: Activity; outline: as §1
Hep 3B2 [7] = assay: Cytotoxicity against human Hep3B cells assessed as cell viability at 9 to 150 uM after 24 hrs by MTT assay relative to control; type: functional; outline: as §2
[8] = Cytotoxicity against human HUVEC cells assessed as cell viability at 9 to 150 uM after 48 hrs by MTT assay relative to control; type: cell-based; conditions: read-out: Activity; outline: as §2
Hep 3B2 [9] = assay: Cytotoxicity against human Hep3B cells assessed as cell viability after 48 hrs by MTT assay; type: functional, cell-based; outline: as §2
Putative nitroreductase [10] = target: T1, Putative nitroreductase; assay: Substrate activity at Staphylococcus saprophyticus nitroreductase NtrB assessed as Kcat/Km using NADH as cofactor in Tris-Cl buffer at pH 7.5 by HPLC analysis relative to CB1954/NfsB; type: ADME
PC-3 [11] = assay: Cytotoxicity against human PC3 cells assessed as cell viability at 9 to 150 uM after 24 hrs by MTT assay relative to control; type: functional; outline: as §2
PC-3 [12] = assay: Cytotoxicity against human PC3 cells assessed as cell viability at 9 to 150 uM after 48 hrs by MTT assay relative to control; type: functional; outline: as §2
Putative nitroreductase [13] = target: T1, Putative nitroreductase; assay: Substrate activity at Staphylococcus saprophyticus nitroreductase NtrB assessed as enzyme specific activity using NADH as cofactor in Tris-Cl buffer at pH 7.5 by HPLC analysis; type: ADME

Structure (SMILES)	IC50 (PC-3 [1])	Retention_time (Putative nitroreductase [2])	Activity (Hep 3B2 [3])	viability at 24 h, up to 150 µM [4]	Activity (PC-3 [5])	viability at 150 µM (PC-3 [6])	Activity (Hep 3B2 [7])	viability at 48 h, up to 150 µM [8]	IC50 (Hep 3B2 [9])	fold change (FC) (Putative nitroreductase [10])	Activity (PC-3 [11])	Activity (PC-3 [12])	Activity (Putative nitroreductase [13])
O=[N+]([O-])c1ccc(N2CCCC(O)C2)c([N+](=O)[O-])c1 (stereo not given)	150 µM	14.9 min	>80%	> 80%	inactive	50%	>80%	> 80%	–	–	–	–	–
CCC(=O)Oc1cc(N2CCOCC2)c([N+](=O)[O-])cc1[N+](=O)[O-]	–	–	>80%	51 to 80%	–	–	>80%	51 to 80%	–	–	–	–	–
O=[N+]([O-])c1cc([N+](=O)[O-])c(Nc2ccc(S(=O)(=O)O)cc2)cc1Nc1ccc(S(=O)(=O)O)cc1	–	4.4 min	–	> 80%	–	–	51 - 80%	> 80%	71.9 µM	2.37	>80%	>80%	2.12 U/mg
COCCC(=O)Oc1cc(N2CCOCC2)c([N+](=O)[O-])cc1[N+](=O)[O-]	–	–	>80%	51 to 80%	–	–	>80%	51 to 80%	–	–	–	–	–
CC(C)CC(=O)Oc1cc(N2CCOCC2)c([N+](=O)[O-])cc1[N+](=O)[O-]	–	24.6 min	>80%	51 to 80%	–	–	>80%	51 to 80%	–	–	–	–	–
CCNc1ccc([N+](=O)[O-])cc1[N+](=O)[O-]	6.43 µM	16.92 min	51 - 80%	> 80%	inactive	–	51 - 80%	> 80%	–	–	>80%	>80%	–
O=[N+]([O-])c1ccc(N2CCC[C@H]2CO)c([N+](=O)[O-])c1	> 150 µM	15.1 min	>80%	> 80%	inactive	50%	>80%	> 80%	–	–	–	–	–
CN(C)C(=O)Oc1cc(N2CCOCC2)c([N+](=O)[O-])cc1[N+](=O)[O-]	–	19.28 min	>80%	51 to 80%	–	–	>80%	51 to 80%	–	–	–	–	–
O=[N+]([O-])c1ccc(Nc2cc(F)cc(F)c2)c([N+](=O)[O-])c1	–	17.74 min	–	51 to 80%	inactive	–	>80%	51 to 80%	89.4 µM	–	>80%	>80%	–
